In ChEMBL document CHEMBL1165965, “Synthesis and structure-activity relationships of 1,2,3,4-tetrahydropyrido[2,3-b]pyrazines as potent and selective inhibitors of the anaplastic lymphoma kinase” (Bioorg Med Chem, 2010):

Legend:
[1] = target: Serine/threonine-protein kinase MRCK gamma (Homo sapiens) (UniProt Q6DT37); assay: Inhibition of DMPK2 at 1 uM
Procedure, shortened: (§1)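 Single-concentration screen using Ambit Bioscience KINOMEscan technology across a panel of 250–400 kinases. Per-kinase inhibition from this screen was summarized as S(90), the fraction of kinases inhibited by more than 90%.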

[2] = target: Fibroblast growth factor receptor 1 (Homo sapiens) (UniProt P11362); assay: Inhibition of FGFR1 at 1 uM; procedure, shortened: as §1
Fibroblast growth factor receptor 1 (Homo sapiens), sequence (P11362 22-822 limits assumed): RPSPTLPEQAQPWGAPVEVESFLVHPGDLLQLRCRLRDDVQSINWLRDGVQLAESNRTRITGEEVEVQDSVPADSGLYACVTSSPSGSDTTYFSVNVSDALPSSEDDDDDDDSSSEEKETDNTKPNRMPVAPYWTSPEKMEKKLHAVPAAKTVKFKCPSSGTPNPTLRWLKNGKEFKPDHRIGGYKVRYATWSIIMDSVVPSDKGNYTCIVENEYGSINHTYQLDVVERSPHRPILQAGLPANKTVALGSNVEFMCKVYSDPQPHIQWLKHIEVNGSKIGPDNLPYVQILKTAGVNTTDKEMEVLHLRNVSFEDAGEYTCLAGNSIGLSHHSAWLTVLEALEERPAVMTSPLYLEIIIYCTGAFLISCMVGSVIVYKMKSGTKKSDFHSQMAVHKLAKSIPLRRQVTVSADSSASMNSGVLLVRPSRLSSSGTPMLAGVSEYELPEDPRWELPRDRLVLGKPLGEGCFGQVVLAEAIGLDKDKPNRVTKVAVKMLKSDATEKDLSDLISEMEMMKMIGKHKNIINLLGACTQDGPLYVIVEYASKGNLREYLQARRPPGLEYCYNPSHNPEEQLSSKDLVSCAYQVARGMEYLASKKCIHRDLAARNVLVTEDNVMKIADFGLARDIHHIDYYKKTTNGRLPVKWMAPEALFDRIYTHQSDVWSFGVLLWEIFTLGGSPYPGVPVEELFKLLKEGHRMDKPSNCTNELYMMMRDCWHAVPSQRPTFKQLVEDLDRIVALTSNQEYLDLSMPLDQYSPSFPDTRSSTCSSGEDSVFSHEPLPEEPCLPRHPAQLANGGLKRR

[3] = target: T1, Bone morphogenetic protein receptor type-2 (Homo sapiens) (UniProt Q13873); assay: Inhibition of BMPR2 at 1 uM
T1 sequence (whole entry): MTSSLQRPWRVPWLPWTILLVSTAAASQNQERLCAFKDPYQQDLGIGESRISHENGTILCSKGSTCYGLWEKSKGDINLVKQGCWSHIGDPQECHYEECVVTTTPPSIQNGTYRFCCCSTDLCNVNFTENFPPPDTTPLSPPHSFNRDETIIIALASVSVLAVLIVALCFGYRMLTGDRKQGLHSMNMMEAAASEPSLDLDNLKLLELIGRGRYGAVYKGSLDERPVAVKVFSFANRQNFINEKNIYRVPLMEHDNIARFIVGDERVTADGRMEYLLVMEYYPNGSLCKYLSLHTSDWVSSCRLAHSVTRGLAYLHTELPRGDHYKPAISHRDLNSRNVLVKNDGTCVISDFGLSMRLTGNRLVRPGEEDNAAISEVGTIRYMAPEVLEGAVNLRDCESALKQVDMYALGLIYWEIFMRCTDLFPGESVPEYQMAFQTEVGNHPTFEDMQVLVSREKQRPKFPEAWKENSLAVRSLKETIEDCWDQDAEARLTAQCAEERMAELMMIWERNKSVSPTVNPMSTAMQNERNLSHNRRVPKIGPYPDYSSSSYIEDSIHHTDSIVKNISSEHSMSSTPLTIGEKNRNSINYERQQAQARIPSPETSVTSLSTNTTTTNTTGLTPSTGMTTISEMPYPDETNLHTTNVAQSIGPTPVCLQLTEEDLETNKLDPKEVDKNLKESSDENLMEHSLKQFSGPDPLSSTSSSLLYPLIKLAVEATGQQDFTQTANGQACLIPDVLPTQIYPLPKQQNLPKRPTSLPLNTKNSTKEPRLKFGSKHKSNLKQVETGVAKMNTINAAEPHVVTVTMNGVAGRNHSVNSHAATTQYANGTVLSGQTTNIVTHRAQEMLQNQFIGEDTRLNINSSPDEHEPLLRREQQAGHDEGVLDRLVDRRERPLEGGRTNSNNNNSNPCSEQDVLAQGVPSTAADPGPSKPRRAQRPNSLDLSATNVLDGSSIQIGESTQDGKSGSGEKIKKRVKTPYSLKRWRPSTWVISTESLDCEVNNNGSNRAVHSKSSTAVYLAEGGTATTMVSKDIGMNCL

[4] = target: T2, Serine/threonine-protein kinase ULK2 (Homo sapiens) (UniProt Q8IYT8); assay: Inhibition of ULK2 at 1 uM
T2 sequence (whole entry): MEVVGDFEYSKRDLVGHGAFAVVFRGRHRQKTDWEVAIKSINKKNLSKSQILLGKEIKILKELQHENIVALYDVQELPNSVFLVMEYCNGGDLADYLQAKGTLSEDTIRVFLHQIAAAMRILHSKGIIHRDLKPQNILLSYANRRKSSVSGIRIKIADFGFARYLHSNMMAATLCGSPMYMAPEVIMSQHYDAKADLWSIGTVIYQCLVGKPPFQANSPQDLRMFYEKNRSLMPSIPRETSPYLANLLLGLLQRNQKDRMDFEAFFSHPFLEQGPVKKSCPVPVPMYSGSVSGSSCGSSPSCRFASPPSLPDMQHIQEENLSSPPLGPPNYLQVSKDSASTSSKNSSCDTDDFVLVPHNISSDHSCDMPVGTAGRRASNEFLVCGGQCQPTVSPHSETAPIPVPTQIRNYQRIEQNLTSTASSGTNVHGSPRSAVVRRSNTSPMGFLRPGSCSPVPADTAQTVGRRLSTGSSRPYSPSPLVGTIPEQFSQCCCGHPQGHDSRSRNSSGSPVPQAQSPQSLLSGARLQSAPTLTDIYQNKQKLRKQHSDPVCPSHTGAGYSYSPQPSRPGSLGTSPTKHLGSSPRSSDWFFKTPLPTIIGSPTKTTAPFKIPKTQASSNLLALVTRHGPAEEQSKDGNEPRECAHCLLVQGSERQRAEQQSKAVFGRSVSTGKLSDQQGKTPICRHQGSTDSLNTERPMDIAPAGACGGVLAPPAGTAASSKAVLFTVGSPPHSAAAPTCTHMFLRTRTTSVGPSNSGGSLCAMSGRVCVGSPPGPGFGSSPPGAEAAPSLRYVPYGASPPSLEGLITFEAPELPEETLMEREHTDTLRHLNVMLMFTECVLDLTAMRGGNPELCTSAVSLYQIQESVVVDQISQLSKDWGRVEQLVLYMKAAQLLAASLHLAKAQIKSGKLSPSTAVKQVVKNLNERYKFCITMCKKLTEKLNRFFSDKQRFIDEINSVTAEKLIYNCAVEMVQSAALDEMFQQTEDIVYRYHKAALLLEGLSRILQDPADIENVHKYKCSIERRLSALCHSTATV

[5] = target: TGF-beta receptor type-2 (Homo sapiens) (UniProt P37173); assay: Inhibition of TGFBR2 at 1 uM
TGF-beta receptor type-2 (Homo sapiens), sequence (P37173 whole entry): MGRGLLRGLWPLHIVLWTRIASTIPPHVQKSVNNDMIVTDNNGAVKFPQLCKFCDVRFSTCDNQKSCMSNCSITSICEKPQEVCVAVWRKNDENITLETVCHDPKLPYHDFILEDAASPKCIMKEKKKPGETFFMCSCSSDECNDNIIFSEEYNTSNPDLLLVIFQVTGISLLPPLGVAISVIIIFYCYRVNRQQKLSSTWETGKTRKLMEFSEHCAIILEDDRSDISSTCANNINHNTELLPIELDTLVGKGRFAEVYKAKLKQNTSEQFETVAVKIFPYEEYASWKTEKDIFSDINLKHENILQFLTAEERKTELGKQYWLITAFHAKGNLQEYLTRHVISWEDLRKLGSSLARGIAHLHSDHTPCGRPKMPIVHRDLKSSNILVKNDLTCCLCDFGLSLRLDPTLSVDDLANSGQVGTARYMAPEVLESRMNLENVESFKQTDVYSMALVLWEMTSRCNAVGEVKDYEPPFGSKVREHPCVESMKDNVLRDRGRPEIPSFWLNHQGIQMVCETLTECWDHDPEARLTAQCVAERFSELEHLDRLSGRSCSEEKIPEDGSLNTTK

[6] = target: T3, Atypical kinase COQ8B, mitochondrial (Homo sapiens) (UniProt Q96D53); assay: Inhibition of ADCK4 at 1 uM
T3 sequence (whole entry): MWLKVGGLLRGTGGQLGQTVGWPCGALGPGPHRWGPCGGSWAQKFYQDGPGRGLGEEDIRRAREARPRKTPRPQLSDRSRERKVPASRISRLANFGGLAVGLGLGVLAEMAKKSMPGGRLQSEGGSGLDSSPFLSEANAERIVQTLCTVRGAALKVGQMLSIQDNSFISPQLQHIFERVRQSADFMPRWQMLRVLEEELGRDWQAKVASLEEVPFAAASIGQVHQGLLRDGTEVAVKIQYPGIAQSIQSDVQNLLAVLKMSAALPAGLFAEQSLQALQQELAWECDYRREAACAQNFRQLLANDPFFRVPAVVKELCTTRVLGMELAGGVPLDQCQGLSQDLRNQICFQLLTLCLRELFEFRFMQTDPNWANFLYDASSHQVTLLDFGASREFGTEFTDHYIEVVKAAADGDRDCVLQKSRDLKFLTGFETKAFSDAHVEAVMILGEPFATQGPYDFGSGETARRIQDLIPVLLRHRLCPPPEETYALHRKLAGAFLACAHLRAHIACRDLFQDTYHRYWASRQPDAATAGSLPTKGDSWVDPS
Procedure, shortened: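 Ambit KINOMEscan screen at a single concentration across a 250–400 kinase panel, recorded as percent inhibition. Selectivity was expressed as S(90), the fraction of kinases inhibited >90%.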

Serine/threonine-protein kinase MRCK gamma (Homo sapiens), sequence (Q6DT37 whole entry): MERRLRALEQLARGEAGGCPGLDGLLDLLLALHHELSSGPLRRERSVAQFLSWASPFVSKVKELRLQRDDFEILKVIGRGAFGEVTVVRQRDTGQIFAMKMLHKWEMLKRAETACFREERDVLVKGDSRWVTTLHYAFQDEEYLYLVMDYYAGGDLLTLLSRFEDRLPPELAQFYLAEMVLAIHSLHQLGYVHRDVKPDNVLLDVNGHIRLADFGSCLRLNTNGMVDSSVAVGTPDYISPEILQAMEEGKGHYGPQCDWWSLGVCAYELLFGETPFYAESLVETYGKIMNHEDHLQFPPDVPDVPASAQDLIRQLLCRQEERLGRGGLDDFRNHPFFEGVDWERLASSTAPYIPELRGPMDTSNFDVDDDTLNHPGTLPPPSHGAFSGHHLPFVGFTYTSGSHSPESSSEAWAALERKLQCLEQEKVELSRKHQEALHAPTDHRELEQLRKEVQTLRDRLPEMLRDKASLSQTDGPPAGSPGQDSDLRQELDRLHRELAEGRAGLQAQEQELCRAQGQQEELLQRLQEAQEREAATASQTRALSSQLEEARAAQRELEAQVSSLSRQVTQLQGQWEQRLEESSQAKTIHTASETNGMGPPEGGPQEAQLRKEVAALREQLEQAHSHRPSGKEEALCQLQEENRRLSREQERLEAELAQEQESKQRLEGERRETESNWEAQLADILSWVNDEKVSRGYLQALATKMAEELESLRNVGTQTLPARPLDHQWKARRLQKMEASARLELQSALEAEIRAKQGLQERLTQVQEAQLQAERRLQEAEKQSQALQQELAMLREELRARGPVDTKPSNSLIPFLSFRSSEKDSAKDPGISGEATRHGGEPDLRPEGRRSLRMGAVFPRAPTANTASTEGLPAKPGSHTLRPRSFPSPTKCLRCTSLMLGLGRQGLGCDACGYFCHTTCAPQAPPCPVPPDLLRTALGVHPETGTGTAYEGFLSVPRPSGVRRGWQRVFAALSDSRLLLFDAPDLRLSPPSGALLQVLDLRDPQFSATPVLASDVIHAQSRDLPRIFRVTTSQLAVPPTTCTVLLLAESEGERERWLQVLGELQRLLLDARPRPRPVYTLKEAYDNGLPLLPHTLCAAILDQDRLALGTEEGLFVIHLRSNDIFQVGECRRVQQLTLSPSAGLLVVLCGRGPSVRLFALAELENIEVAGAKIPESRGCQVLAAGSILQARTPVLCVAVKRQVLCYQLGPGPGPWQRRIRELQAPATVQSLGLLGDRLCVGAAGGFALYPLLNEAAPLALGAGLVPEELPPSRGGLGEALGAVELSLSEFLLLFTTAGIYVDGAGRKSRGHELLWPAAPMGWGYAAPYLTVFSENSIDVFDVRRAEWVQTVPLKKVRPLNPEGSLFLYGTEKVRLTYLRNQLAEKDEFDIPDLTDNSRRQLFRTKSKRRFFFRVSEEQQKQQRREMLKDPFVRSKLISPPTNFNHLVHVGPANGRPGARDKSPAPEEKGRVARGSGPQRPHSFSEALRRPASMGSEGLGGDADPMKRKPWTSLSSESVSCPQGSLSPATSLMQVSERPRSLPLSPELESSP

| SMILES | inhibition [1] | inhibition [2] | inhibition [3] | inhibition [4] | inhibition [5] | inhibition [6] |
| --- | --- | --- | --- | --- | --- | --- |
| CC(=O)N1CCN(c2cc(-c3cnc4c(c3)N(Cc3cc(Cl)ccc3C(F)(F)F)CCN4)ccn2)CC1 | < 50% | < 50% | < 50% | < 50% | < 50% | < 50% |
| O=C(O)c1ccc(-c2cnc3c(c2)N(Cc2cc(Cl)ccc2C(F)(F)F)CCN3)cc1 | < 50% | < 50% |  |  | < 50% | < 50% |
| O=C(c1ccc(-c2cnc3c(c2)N(Cc2cc(Cl)ccc2C(F)(F)F)CCN3)cc1)N1CCCCC1 | < 50% | < 50% |  |  | < 50% | < 50% |
| COC1CCN(C(=O)c2ccc(-c3cnc4c(c3)N(Cc3cc(Cl)ccc3C(F)(F)F)CCN4)cc2)CC1 | < 50% | < 50% |  |  | < 50% | < 50% |
| FC(F)(F)c1ccc(Cl)cc1CN1CCNc2ncc(-c3ccnc(N4CCNCC4)c3)cc21 | < 50% | < 50% | < 50% | 78% | < 50% | < 50% |
| O=C(c1ccc(-c2cnc3c(c2)N(Cc2cc(Cl)ccc2C(F)(F)F)CCN3)cc1)N1CCC(N2CCCC2)CC1 | < 50% | < 50% |  |  | < 50% | < 50% |

More lines, now with the values ahead:

| inhibition [1] | inhibition [2] | inhibition [3] | inhibition [4] | inhibition [5] | inhibition [6] | SMILES |
| --- | --- | --- | --- | --- | --- | --- |
| < 50% | < 50% | < 50% | < 50% | < 50% | < 50% | CN1CCN(c2ccc(-c3cnc4c(c3)N(Cc3cc(Cl)ccc3C(F)(F)F)CCN4)cn2)CC1 |
| < 50% | < 50% | < 50% | < 50% | < 50% | < 50% | CN1CCN(c2ccc(-c3cnc4c(c3)N(Cc3cc(F)ccc3F)CCN4)cn2)CC1 |
| < 50% | < 50% | < 50% | < 50% | < 50% | < 50% | CN1CCN(c2ccc(-c3cnc4c(c3)N(Cc3cc(Cl)ccc3Cl)CCN4)cn2)CC1 |
| < 50% | < 50% | < 50% | < 50% | < 50% | < 50% | CN1CCN(c2ccc(-c3cnc4c(c3)N(Cc3c(F)ccc(F)c3Cl)CCN4)cn2)CC1 |
